Measured values as given in PubChem BioAssay AID652250 (Vanderbilt Specialized Chemistry Center, 2013).
Activity calls are given as the source filed them.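 The calls were made as follows: active = compounds leaving under half of the peptide-driven platelet calcium rise; inactive = the rest.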

The compounds below were run against Proteinase-activated receptor 4 (Homo sapiens) (UniProt Q96RI0) (assay: inhibition of PAR4-AP calcium signal – cell-based, single concentration, washed platelets, Fluo4 calcium (AID 652250)). Conditions: PAR4-AP calcium Fluo4 fluorescence.
Chain of Proteinase-activated receptor 4 (Homo sapiens) (Q96RI0 whole entry, looked up): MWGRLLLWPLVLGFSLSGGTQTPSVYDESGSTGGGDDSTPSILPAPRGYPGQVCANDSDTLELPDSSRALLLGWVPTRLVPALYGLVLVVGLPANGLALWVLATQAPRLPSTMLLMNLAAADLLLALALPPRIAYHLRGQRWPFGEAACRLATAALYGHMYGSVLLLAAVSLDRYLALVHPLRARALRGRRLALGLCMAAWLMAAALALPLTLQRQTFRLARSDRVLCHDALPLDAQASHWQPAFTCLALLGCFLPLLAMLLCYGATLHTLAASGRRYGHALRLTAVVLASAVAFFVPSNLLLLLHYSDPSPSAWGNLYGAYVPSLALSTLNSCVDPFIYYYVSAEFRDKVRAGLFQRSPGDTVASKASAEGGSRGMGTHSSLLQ
Outline: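 Test system: Fluo4-AM-loaded washed human platelets | Input: 10^8 platelets/mL | Signal: Fluorescence at 480/540 nm, 1 s intervals | Controls: PAR4-AP-stimulated DMSO control (100%) | Replication: Triplicate wells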
`COc1ccc(-c2cn(Cc3ccccc3)c3ccccc23)cc1` was tested, and the IC50 was 10 µM.
`COc1ccc(-c2cn(Cc3ccccc3)c3ccccc23)cn1` showed an IC50 of 5.4 µM.
`COc1ccc(-c2cn(Cc3cccc(F)c3)c3ccccc23)cn1` showed an IC50 of 3.85 µM.
`COc1cccc(Cn2cc(-c3ccc(OC)nc3)c3ccccc32)c1` showed an IC50 of 14.6 µM.

Same assay, conditions: PAR4-AP calcium Fluo4 fluorescence, at 10 µM, hits give low values
In the case of `CN(C)CCNC(=O)Cc1cn(C)c2ccccc12`, the “% of max PAR4-AP calcium response” value is reported as “inactive”.
In the case of `c1ccc(COc2ccc(-c3cn(Cc4ccccc4)c4ccccc34)cc2)cc1`, the “% of max PAR4-AP calcium response” value is reported as “inactive”.
With `Cc1c(C)n(CC(O)CNCc2ccccc2)c2ccccc12` (centres undefined) the “% of max PAR4-AP calcium response” value was “inactive”.
For `c1ccc(Cn2cc(CN3CCN(c4ccccc4)CC3)c3ccccc32)cc1`, the “% of max PAR4-AP calcium response” value was “inactive”.
For `COc1ccc(-n2cc(-c3ccccc3)c3c(NCCO)ncnc32)cc1`, the “% of max PAR4-AP calcium response” value was “inactive”.
With `O=C(Nc1cccc(Br)c1)c1ccn(C(=O)c2ccc(Cl)cc2)n1` the “% of max PAR4-AP calcium response” value was “inactive”.
With `CCN(CCCNC(=O)Cc1cn(C)c2ccccc12)c1ccccc1` the “% of max PAR4-AP calcium response” value was “inactive”.
With `CCn1ccc(C(=O)NC2CCCCC2)n1` the “% of max PAR4-AP calcium response” value was “inactive”.
`COc1cccc(/C=N/NC(=O)c2ccn(Cc3ccc(Cl)cc3Cl)n2)c1OC` was tested, and the “% of max PAR4-AP calcium response” value was “inactive”.
In the case of `CC(C)COc1ccc(-c2cn(Cc3ccccc3)c3ccccc23)cc1`, the “% of max PAR4-AP calcium response” value is reported as “inactive”.
In the case of `Fc1ccc(-c2cn(Cc3ccccc3)c3ccccc23)c(F)n1`, the “% of max PAR4-AP calcium response” value is reported as “inactive”.
`Fc1ccc(CNc2ncnc3c2c(-c2ccccc2)cn3-c2ccc(Br)cc2)cc1` was tested, and the “% of max PAR4-AP calcium response” value was “inactive”.
In the case of `CCc1nn(-c2ccccc2)c2nc(-c3cccc(OC)c3)c3cc(OC)c(OC)cc3c12`, the “% of max PAR4-AP calcium response” value is reported as “inactive”.
With `CC1CCCCN1C(=O)Cn1cc(C(=O)C(F)(F)F)c2ccccc21` (centres undefined) the “% of max PAR4-AP calcium response” value was “inactive”.
For `Fc1cc(-c2cn(Cc3ccccc3)c3ccccc23)cc(F)n1`, the “% of max PAR4-AP calcium response” value was “inactive”.
For `COc1ccccc1OCCCn1cc(C(=O)C(F)(F)F)c2ccccc21`, the “% of max PAR4-AP calcium response” value was “inactive”.
`Cc1c(C)n(C(=O)CSc2ncccn2)c2ccccc12` was tested, and the “% of max PAR4-AP calcium response” value was “inactive”.
`O=C(Cn1cc(CO)c2ccccc21)Nc1ccccc1` was tested, and the “% of max PAR4-AP calcium response” value was “inactive”.
`CCSc1ncnc2c1c(-c1ccccc1)cn2-c1ccc(F)cc1` was tested, and the “% of max PAR4-AP calcium response” value was “inactive”.
`COc1ccc(OC)c(CNC(=O)CCCc2cn(C)c3ccccc23)c1` was tested, and the “% of max PAR4-AP calcium response” value was “inactive”.
With `O=C(N/N=C/c1cccc2cccnc12)c1ccn(Cc2ccc(Cl)cc2)n1` the “% of max PAR4-AP calcium response” value was “inactive”.
With `Cn1cc(CC(=O)NCCN2CCOCC2)c2ccccc21` the “% of max PAR4-AP calcium response” value was “inactive”.
With `O=C(N/N=C/c1c[nH]c2ccccc12)c1ccn(Cc2ccc(Cl)cc2)n1` the “% of max PAR4-AP calcium response” value was “inactive”.
`CC(=O)n1cc(C(C[N+](=O)[O-])SCc2ccccc2)c2ccccc21` (centres undefined) was tested, and the “% of max PAR4-AP calcium response” value was “inactive”.
For `CCn1ccc(C(=O)Nc2ccc(C(F)(F)F)cc2Cl)n1`, the “% of max PAR4-AP calcium response” value was “inactive”.
With `COc1cc(NC(=O)c2ccc3c(c2)c(C)c(C)n3C)cc(OC)c1` the “% of max PAR4-AP calcium response” value was “inactive”.
In the case of `Cc1cc(F)ncc1-c1cn(Cc2ccccc2)c2ccccc12`, the “% of max PAR4-AP calcium response” value is reported as “inactive”.
In the case of `COc1ccc2c(c1)c(C(=O)N1CCCC1)c(C)n2Cc1ccccc1`, the “% of max PAR4-AP calcium response” value is reported as “inactive”.
For `COc1ccc(NCC(O)Cn2c(C)c(C)c3ccccc32)cc1` (centres undefined), the “% of max PAR4-AP calcium response” value was “inactive”.
`OCCCNc1ncnc2c1c(-c1ccccc1)cn2-c1ccc(F)cc1` was tested, and the “% of max PAR4-AP calcium response” value was “inactive”.
`Cc1ccc(-n2cc(-c3ccccc3)c3c(N4CCCC4)ncnc32)cc1` was tested, and the “% of max PAR4-AP calcium response” value was “inactive”.
`c1ccc(-c2cn(-c3ccccc3)c3ncnc(N4CCCC4)c23)cc1` was tested, and the “% of max PAR4-AP calcium response” value was “inactive”.
In the case of `COc1cc(OC)cc(-c2cn(Cc3ccccc3)c3ccccc23)c1`, the “% of max PAR4-AP calcium response” value is reported as “inactive”.
`Cc1c(C)n(CC(O)CNc2ccccc2)c2ccccc12` (centres undefined) was tested, and the “% of max PAR4-AP calcium response” value was “inactive”.
For `S=C(c1cn(CCCOc2ccccc2Cl)c2ccccc12)N1CCCC1`, the “% of max PAR4-AP calcium response” value was “inactive”.
For `O=C(c1cn(CCOc2ccccc2Cl)c2ccccc12)C(F)(F)F`, the “% of max PAR4-AP calcium response” value was “inactive”.
In the case of `FC(F)(F)c1cccc(-n2cc(-c3ccccc3)c3c(NCCN4CCOCC4)ncnc32)c1`, the “% of max PAR4-AP calcium response” value is reported as “inactive”.
With `COc1ccc2c(c1)c(C(=O)CNc1nc(C)c(C)s1)c(C)n2C` the “% of max PAR4-AP calcium response” value was “inactive”.
`Clc1ccc(-n2cc(-c3ccccc3)c3c(N4CCOCC4)ncnc32)cc1` was tested, and the “% of max PAR4-AP calcium response” value was “inactive”.
Compound `S=C(c1cn(CCOc2ccccc2Cl)c2ccccc12)N1CCCCC1` has a % of max PAR4-AP calcium response of 39.9%.
With `CCCOc1ccc(-c2cn(Cc3ccccc3)c3ccccc23)cc1` the “% of max PAR4-AP calcium response” value was “inactive”.
`c1ccc(CN2CCN(c3ncnc4c3c(-c3ccccc3)cn4-c3ccccc3)CC2)cc1` was tested, and the “% of max PAR4-AP calcium response” value was “inactive”.
For `N#Cc1ccc(-c2cn(Cc3ccccc3)c3ccccc23)cc1`, the “% of max PAR4-AP calcium response” value was “inactive”.
With `Cc1ccc(-n2cc(-c3ccccc3)c3c(NCc4ccc5c(c4)OCO5)ncnc32)cc1Cl` the “% of max PAR4-AP calcium response” value was “inactive”.
`Oc1ccccc1-c1nc2c3c(-c4ccccc4)c(-c4ccccc4)n(Cc4ccco4)c3ncn2n1` was tested, and the “% of max PAR4-AP calcium response” value was “inactive”.
For `CC(C)Oc1ccc(-c2cn(Cc3ccccc3)c3ccccc23)cc1F`, the “% of max PAR4-AP calcium response” value was “inactive”.
`Cc1ccc(OCCCn2cc(C(=O)C(F)(F)F)c3ccccc32)cc1` was tested, and the “% of max PAR4-AP calcium response” value was “inactive”.
For `O=C(CCc1cn(Cc2ccccc2)c2ccccc12)NCCN1CCOCC1`, the “% of max PAR4-AP calcium response” value was “inactive”.
In the case of `Cc1cc(C)nc(SCC(=O)n2c(C)c(C)c3ccccc32)n1`, the “% of max PAR4-AP calcium response” value is reported as “inactive”.
With `COc1ccc(-n2nc(C(=O)NCCC3=CCCCC3)c3c4ccccc4n(C)c3c2=O)cc1Cl` the “% of max PAR4-AP calcium response” value was “inactive”.
For `CC(C)NC(=O)CCc1cn(Cc2ccccc2)c2ccccc12`, the “% of max PAR4-AP calcium response” value was “inactive”.
In the case of `Cc1cccc(NCC(O)Cn2c(C)c(C)c3ccccc32)c1C` (centres undefined), the “% of max PAR4-AP calcium response” value is reported as “inactive”.
For `O=C(c1cn(CCOc2ccc3c(c2)OCO3)c2ccc(Br)cc12)C(F)(F)F`, the “% of max PAR4-AP calcium response” value was “inactive”.
In the case of `Cc1ccc(-n2cc(-c3ccccc3)c3c(N4CCCC4)ncnc32)cc1Cl`, the “% of max PAR4-AP calcium response” value is reported as “inactive”.
In the case of `COc1ccc(-c2cn(Cc3ccccc3)c3ccccc23)c(OC)n1`, the “% of max PAR4-AP calcium response” value is reported as “inactive”.
`Cc1cn(CC(=O)c2ccccc2)c2ccccc12` was tested, and the “% of max PAR4-AP calcium response” value was “inactive”.
With `COc1ccc(N(C)C(=O)Cc2c(C(=O)O)n(C)c3ccccc23)cc1` the “% of max PAR4-AP calcium response” value was “inactive”.
For `COc1ccc2c(c1)c(C(C)=O)c(C)n2-c1cccc(Br)c1`, the “% of max PAR4-AP calcium response” value was “inactive”.
In the case of `O=C(c1ccn(C(=O)c2cccc(Cl)c2)n1)N1CCOCC1`, the “% of max PAR4-AP calcium response” value is reported as “inactive”.
For `CCn1ccc(C(=O)Nc2ccc(Cl)cc2Cl)n1`, the “% of max PAR4-AP calcium response” value was “inactive”.
For `COc1ccc(-c2cn(Cc3cccc(-c4cccs4)c3)c3ccccc23)cn1`, the “% of max PAR4-AP calcium response” value was “inactive”.
`CC(C)Oc1ccc(-c2cn(Cc3ccccc3)c3ccccc23)cc1` was tested, and the “% of max PAR4-AP calcium response” value was “inactive”.
In the case of `Cc1ccc(OCCn2cc(C(=S)N3CCOCC3)c3ccccc32)cc1`, the “% of max PAR4-AP calcium response” value is reported as “inactive”.
In the case of `Cn1cnnc1SCC(=O)n1c2c(c3ccccc31)CCCC2`, the “% of max PAR4-AP calcium response” value is reported as “inactive”.
With `CC(=O)n1cc(C2C(=O)NN=C2C)c2ccccc21` (centres undefined) the “% of max PAR4-AP calcium response” value was “inactive”.
For `CSc1ncnc2c1c(-c1ccccc1)cn2-c1ccc(F)cc1`, the “% of max PAR4-AP calcium response” value was “inactive”.
`Clc1ccccc1CNc1ncnc2c1c(-c1ccccc1)cn2-c1ccccc1` was tested, and the “% of max PAR4-AP calcium response” value was “inactive”.
With `Cn1cc(-c2cn(Cc3ccccc3)c3ccccc23)cn1` the “% of max PAR4-AP calcium response” value was “inactive”.
With `O=C(c1ccccc1F)n1c2c(c3ccccc31)CCCC2` the “% of max PAR4-AP calcium response” value was “inactive”.
`O=C(CSc1ncnc2c1c(-c1ccccc1)cn2-c1ccc(F)cc1)c1ccccc1` was tested, and the “% of max PAR4-AP calcium response” value was “inactive”.
`O=C(Cn1cc(C(=O)C(F)(F)F)c2ccccc21)N1CCCC1` was tested, and the “% of max PAR4-AP calcium response” value was “inactive”.
In the case of `CCN(CC)c1ncnc2c1c(-c1ccccc1)cn2-c1ccc(C)c(Cl)c1`, the “% of max PAR4-AP calcium response” value is reported as “inactive”.
With `Cn1cc(C(=O)Cc2ccccc2)c2ccccc21` the “% of max PAR4-AP calcium response” value was “inactive”.
In the case of `O=C(c1cn(CCCOc2ccccc2)c2ccccc12)C(F)(F)F`, the “% of max PAR4-AP calcium response” value is reported as “inactive”.
`COc1ccccc1OCCn1cc(C(=S)N2CCCC2)c2ccccc21` was tested, and the “% of max PAR4-AP calcium response” value was “inactive”.
In the case of `OCCc1cn(-c2ccccc2)c2ccccc12`, the “% of max PAR4-AP calcium response” value is reported as “inactive”.
`CCn1c(COC)c(-c2ccccc2)c2cc([N+](=O)[O-])ccc21` was tested, and the “% of max PAR4-AP calcium response” value was “inactive”.
For `COc1ccc(C(C[N+](=O)[O-])c2c(-c3ccccc3)n(C)c3ccccc23)cc1` (centres undefined), the “% of max PAR4-AP calcium response” value was “inactive”.
`OCc1cn(Cc2ccccc2Cl)c2ccccc12` was tested, and the “% of max PAR4-AP calcium response” value was “inactive”.
With `Cc1cccc(-n2cc(-c3ccccc3)c3c(N4CCN(c5ccccc5)CC4)ncnc32)c1` the “% of max PAR4-AP calcium response” value was “inactive”.
